ChEMBL document CHEMBL1138476 (J Med Chem, 2009)

How the values were obtained:
[1] = molecular target: T1, Corticotropin-releasing factor receptor 1 (Rattus norvegicus, UniProt P35353); experiment: Displacement of [125I]Tyro-rat/human CRF from CRF1 receptor in rat cortical membrane by gamma counting; format: cell membranes
T1 sequence (P35353 whole entry): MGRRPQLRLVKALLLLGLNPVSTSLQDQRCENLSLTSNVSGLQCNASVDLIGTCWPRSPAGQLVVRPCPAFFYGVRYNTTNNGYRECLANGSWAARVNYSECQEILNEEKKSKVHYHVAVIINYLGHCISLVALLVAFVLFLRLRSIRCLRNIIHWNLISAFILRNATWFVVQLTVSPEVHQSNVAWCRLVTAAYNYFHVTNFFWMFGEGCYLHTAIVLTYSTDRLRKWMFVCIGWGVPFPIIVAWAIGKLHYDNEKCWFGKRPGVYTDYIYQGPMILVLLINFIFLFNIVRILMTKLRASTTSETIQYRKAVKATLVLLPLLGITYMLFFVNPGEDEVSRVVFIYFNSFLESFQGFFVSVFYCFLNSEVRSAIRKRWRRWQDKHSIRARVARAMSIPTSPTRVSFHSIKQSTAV
Method in brief: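 Binding to CRF receptors in rat cortical homogenate.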

[2] = Cmax in Beagle dog at 1 mg/kg, po by cassette dosing; format: ADME, organism-based, Canis lupus familiaris; parameters: dose 1 mg/kg, route oral; conditions: in vivo
[3] = AUC in Beagle dog at 1 mg/kg, po by cassette dosing; format: ADME, organism-based, Canis lupus familiaris; parameters: dose 1 mg/kg, route oral; conditions: plasma
[4] = Half life in Beagle dog at 1 mg/kg, po by cassette dosing; format: ADME, organism-based, Canis lupus familiaris; parameters: dose 1 mg/kg, route oral; conditions: in vivo
Rattus norvegicus = experiment: Effect on gastrointestinal motility in fasted Sprague-Dawley rat assessed as distance of charcoal moved from stomach to cecum at 3 mg/kg, po (RVb= 42.1+/-1.8 %)

| Compound | IC50 [1] [nM] | further results |
| --- | --- | --- |
| CCCN(CC1CC1)c1nc(C)nc2c(-c3ccc(OC)nc3C)c(C)nn12 | 1.6 | – |
| CCCC(C)Nc1nc(C)nc2c(-c3ccc(OC)nc3C)c(C)nn12 (centres undefined) | 3.5 | Cmax [2]: 156 nM; AUC [3]: 0.955 µM·h; half-life [4]: 11.8 h |
| CCN(C)c1nc(C)nc2c(-c3ccc(OC)nc3C)c(C)nn12 | 81.6 | – |
| CN1[C@@H]2CC[C@H]1C[C@@H](OC(=O)C(CO)c1ccccc1)C2 (mixture of isomers) [ATROPINE] | – | Activity (Rattus norvegicus): 27.5% |
| CCCCN(CCC)c1nc(C)nc2c(-c3ccc(OC)nc3C)c(C)nn12 | 2.4 | – |
| COCCN(CCOC)c1nc(C)nc2c(-c3cnc(N(C)C)cc3C)c(C)nn12 | 91.9 | – |
| CCN(CCOC)c1nc(C)nc2c(-c3ccc(OC)nc3C)c(C)nn12 | 6.6 | – |

The remaining molecules from weak to strong by IC50 [1], led by results:

| IC50 [1] [nM] | Compound | further results |
| --- | --- | --- |
| 58 | CCN(CC)c1nc(C)nc2c(-c3c(C)cc(N(C)C)nc3C)c(C)nn12 | – |
| 17.6 | CCCN(C)c1nc(C)nc2c(-c3ccc(OC)nc3C)c(C)nn12 | – |
| 13.8 | CCN(CC)c1nc(C)nc2c(-c3cnc(N(C)C)cc3C)c(C)nn12 | – |
| 12.8 | CCCCN(CCC)c1nc(C)nc2c(-c3c(C)cc(N(C)C)nc3C)c(C)nn12 | – |
| 8.5 | COCCN(CCOC)c1nc(C)nc2c(-c3ccc(OC)nc3C)c(C)nn12 | Cmax [2]: 275 nM; AUC [3]: 1.47 µM·h; half-life [4]: 10.3 h |
| 8.1 | CCCCN(C)c1nc(C)nc2c(-c3ccc(OC)nc3C)c(C)nn12 | – |
| 7 | CC[C@H](C)Nc1nc(C)nc2c(-c3ccc(OC)nc3C)c(C)nn12 | Cmax [2]: 168 nM; AUC [3]: 0.916 µM·h; half-life [4]: 7.9 h |
| 5.1 | CCCCC(C)Nc1nc(C)nc2c(-c3ccc(OC)nc3C)c(C)nn12 (centres undefined) | – |
| 3.1 | CCC(CC)Nc1nc(C)nc2c(-c3ccc(OC)nc3C)c(C)nn12 | – |
| 3.1 | COCCN(CC1CC1)c1nc(C)nc2c(-c3ccc(OC)nc3C)c(C)nn12 | Cmax [2]: 314 nM; AUC [3]: 1.73 µM·h; half-life [4]: 11.4 h |
